The M2OR odorant receptor database

What was measured:
Conditions in all cases: stereoisomer not certain
[1] = biological target: T1, OR10H2 (Homo sapiens) (UniProt O60403)
T1 sequence (whole entry): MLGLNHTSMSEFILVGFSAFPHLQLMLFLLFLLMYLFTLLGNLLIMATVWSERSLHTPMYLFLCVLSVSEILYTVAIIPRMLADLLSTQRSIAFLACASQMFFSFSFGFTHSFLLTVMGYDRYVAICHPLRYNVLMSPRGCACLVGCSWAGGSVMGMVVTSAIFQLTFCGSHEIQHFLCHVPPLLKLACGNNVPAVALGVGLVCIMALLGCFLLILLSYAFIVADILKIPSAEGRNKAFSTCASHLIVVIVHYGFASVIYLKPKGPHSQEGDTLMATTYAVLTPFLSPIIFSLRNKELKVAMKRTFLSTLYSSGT
Summary of the method: (§1)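 Assay methods differ from source to source, frequently being transient luciferase assays in mammalian cell lines. For each receptor–molecule pair, the label responsive (active) applies when the original authors judged the measured signal statistically different from baseline, and non-responsive (inactive) applies otherwise.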

[2] = biological target: OR10A2 (Homo sapiens) (UniProt Q9H208)
OR10A2 (Homo sapiens), sequence (Q9H208 whole entry): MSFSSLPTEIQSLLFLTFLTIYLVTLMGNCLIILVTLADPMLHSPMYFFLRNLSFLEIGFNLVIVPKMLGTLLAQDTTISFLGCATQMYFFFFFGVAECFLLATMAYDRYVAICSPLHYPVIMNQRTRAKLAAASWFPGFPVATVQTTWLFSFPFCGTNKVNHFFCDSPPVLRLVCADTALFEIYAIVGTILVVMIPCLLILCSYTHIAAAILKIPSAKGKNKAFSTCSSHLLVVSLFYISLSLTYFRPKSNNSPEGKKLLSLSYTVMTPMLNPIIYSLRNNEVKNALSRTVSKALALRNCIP
Summary of the method: as §1

[3] = biological target: OR10A3 (Homo sapiens) (UniProt P58181)
Summary of the method: as §1

[4] = biological target: OR10A4 (Homo sapiens) (UniProt Q9H209)
OR10A4 (Homo sapiens), sequence (Q9H209 whole entry): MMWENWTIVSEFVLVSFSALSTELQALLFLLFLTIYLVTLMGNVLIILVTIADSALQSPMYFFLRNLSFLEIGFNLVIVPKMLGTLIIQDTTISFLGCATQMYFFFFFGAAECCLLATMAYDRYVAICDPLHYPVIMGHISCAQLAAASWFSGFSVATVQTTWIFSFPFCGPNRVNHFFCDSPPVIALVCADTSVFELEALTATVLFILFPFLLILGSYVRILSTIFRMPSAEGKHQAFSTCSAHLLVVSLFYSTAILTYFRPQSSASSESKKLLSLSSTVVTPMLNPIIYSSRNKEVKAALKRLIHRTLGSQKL
Summary of the method: as §1

[5] = biological target: OR10A5 (Homo sapiens) (UniProt Q9H207)
OR10A5 (Homo sapiens), sequence (Q9H207 whole entry): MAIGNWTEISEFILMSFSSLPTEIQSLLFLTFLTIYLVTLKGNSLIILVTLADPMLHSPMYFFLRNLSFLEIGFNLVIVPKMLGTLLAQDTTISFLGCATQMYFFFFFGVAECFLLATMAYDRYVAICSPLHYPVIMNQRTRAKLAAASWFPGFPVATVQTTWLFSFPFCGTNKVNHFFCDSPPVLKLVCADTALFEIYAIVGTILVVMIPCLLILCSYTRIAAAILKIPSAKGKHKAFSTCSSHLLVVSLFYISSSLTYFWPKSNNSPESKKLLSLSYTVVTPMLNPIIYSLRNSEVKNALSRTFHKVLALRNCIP
Summary of the method: as §1

[6] = biological target: OR10A6 (Homo sapiens) (UniProt Q8NH74)
OR10A6 (Homo sapiens), sequence (Q8NH74 whole entry): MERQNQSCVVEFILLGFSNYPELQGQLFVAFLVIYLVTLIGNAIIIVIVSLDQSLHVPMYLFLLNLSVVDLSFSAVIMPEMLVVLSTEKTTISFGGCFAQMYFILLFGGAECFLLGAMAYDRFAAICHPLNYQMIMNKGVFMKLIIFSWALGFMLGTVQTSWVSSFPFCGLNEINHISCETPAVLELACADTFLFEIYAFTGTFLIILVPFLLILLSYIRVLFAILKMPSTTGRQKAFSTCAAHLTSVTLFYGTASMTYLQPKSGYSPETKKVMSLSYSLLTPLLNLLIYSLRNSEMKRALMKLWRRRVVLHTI
Summary of the method: as §1

[7] = biological target: OR10A7 (Homo sapiens) (UniProt Q8NGE5)
OR10A7 (Homo sapiens), sequence (Q8NGE5 whole entry): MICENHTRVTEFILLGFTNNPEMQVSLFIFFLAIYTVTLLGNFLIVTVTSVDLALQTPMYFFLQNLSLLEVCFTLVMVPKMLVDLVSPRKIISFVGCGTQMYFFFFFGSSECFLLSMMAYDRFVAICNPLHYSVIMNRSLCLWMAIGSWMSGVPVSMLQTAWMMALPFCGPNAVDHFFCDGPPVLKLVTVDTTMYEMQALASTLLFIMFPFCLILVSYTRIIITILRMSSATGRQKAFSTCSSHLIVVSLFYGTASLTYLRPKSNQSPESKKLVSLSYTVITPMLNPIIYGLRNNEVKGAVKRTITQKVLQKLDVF
Summary of the method: as §1

[8] = biological target: OR10AD1 (Homo sapiens) (UniProt Q8NGE0)
OR10AD1 (Homo sapiens), sequence (Q8NGE0 whole entry): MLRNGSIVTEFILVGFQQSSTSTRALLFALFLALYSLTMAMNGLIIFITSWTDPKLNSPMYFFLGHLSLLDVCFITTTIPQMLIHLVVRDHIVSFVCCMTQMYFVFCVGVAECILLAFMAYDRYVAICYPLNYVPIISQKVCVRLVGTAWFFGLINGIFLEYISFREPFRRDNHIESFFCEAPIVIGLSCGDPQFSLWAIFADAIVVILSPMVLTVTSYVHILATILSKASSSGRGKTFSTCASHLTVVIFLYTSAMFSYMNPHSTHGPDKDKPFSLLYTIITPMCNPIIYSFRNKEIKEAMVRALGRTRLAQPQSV
Summary of the method: as §1

[9] = biological target: OR10AG1 (Homo sapiens) (UniProt Q8NH19)
OR10AG1 (Homo sapiens), sequence (Q8NH19 whole entry): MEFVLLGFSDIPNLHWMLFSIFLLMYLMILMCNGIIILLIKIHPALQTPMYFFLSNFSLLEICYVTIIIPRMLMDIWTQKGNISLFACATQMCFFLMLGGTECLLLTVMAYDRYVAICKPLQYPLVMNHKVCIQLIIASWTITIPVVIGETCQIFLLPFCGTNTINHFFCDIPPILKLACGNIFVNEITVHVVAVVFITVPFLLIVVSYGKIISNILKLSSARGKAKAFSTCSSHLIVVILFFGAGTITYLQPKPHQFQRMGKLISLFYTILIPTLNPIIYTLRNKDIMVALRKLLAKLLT
Summary of the method: as §1

[10] = biological target: OR10C1 (Homo sapiens) (UniProt Q96KK4)
OR10C1 (Homo sapiens), sequence (Q96KK4 whole entry): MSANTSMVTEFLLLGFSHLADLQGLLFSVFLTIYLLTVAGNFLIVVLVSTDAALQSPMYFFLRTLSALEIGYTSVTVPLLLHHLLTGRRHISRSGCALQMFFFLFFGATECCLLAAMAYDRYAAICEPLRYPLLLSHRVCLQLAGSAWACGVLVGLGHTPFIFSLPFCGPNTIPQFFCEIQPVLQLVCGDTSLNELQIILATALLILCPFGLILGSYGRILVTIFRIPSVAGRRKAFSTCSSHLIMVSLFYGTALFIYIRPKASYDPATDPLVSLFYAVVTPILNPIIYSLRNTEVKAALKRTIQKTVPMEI
Summary of the method: as §1

[11] = biological target: OR10D3 (Homo sapiens) (UniProt Q8NH80)
Summary of the method: as §1

[12] = biological target: OR10G2 (Homo sapiens) (UniProt Q8NGC3)
OR10G2 (Homo sapiens), sequence (Q8NGC3 whole entry): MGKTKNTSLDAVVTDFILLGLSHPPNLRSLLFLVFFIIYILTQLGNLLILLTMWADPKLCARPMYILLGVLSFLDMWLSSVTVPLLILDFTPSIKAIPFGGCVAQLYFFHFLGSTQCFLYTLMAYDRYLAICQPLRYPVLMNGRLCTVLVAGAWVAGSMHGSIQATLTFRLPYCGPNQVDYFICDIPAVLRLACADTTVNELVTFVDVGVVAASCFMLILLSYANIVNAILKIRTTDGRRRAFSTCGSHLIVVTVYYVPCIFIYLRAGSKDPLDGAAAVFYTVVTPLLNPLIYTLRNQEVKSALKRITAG
Summary of the method: as §1

[13] = biological target: OR10G3 (Homo sapiens) (UniProt Q8NGC4)
OR10G3 (Homo sapiens), sequence (Q8NGC4 whole entry): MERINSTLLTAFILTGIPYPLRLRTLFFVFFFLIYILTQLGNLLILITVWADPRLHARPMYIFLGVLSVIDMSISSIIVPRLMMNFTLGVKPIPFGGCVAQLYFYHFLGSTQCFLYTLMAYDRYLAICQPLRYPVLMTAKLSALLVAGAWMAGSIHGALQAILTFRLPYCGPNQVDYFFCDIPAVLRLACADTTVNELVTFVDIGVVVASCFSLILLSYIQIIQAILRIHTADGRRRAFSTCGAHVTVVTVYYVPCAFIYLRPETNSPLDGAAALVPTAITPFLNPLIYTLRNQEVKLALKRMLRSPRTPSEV
Summary of the method: as §1

[14] = biological target: OR10G4 (Homo sapiens) (UniProt Q8NGN3)
OR10G4 (Homo sapiens), sequence (Q8NGN3 whole entry): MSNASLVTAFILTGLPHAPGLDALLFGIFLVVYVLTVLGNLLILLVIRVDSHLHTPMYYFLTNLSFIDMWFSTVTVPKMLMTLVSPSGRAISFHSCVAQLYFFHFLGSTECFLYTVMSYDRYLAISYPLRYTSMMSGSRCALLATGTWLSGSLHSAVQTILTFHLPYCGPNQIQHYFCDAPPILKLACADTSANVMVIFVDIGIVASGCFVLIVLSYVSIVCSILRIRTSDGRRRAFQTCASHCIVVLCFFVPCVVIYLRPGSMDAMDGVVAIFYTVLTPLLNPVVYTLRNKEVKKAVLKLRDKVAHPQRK
Summary of the method: as §1

[15] = biological target: OR10G6 (Homo sapiens) (UniProt Q8NH81)
OR10G6 (Homo sapiens), sequence (Q8NH81 whole entry): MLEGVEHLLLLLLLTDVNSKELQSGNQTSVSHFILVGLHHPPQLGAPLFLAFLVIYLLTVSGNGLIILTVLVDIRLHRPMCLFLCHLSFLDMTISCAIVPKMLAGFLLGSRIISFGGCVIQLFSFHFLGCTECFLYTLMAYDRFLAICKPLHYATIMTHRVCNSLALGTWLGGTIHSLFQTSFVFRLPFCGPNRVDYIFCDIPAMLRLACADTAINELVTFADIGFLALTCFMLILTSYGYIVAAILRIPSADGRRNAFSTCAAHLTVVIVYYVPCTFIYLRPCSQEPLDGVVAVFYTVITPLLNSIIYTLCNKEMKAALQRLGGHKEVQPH
Summary of the method: as §1

[16] = biological target: OR10G7 (Homo sapiens) (UniProt Q8NGN6)
OR10G7 (Homo sapiens), sequence (Q8NGN6 whole entry): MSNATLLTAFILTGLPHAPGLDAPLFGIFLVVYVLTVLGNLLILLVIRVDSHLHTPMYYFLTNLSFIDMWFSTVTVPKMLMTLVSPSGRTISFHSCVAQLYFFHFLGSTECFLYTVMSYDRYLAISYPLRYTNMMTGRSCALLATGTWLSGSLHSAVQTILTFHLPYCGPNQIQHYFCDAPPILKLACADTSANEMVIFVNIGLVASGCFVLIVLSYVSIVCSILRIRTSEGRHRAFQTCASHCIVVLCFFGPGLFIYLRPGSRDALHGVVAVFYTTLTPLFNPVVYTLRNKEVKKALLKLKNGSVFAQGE
Summary of the method: as §1

[17] = biological target: OR10G8 (Homo sapiens) (UniProt Q8NGN5)
OR10G8 (Homo sapiens), sequence (Q8NGN5 whole entry): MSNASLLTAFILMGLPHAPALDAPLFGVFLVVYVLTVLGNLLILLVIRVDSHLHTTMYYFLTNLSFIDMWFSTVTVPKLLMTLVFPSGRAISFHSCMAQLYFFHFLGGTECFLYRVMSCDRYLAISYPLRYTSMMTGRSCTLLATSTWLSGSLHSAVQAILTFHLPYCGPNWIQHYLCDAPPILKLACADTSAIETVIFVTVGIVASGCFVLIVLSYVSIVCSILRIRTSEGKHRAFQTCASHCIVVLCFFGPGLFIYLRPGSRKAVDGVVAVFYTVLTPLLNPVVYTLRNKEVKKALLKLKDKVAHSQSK
Summary of the method: as §1

[18] = biological target: OR10G9 (Homo sapiens) (UniProt Q8NGN4)
OR10G9 (Homo sapiens), sequence (Q8NGN4 whole entry): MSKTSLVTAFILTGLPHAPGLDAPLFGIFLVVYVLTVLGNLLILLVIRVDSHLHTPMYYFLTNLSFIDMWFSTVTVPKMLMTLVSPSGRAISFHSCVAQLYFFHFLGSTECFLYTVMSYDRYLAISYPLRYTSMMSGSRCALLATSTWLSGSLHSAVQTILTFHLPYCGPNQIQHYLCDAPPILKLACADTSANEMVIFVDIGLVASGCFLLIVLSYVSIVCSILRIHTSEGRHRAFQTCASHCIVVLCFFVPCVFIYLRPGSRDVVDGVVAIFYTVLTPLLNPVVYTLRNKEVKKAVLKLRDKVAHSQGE
Summary of the method: as §1

[19] = biological target: OR10H1 (Homo sapiens) (UniProt Q9Y4A9)
Summary of the method: as §1

[20] = biological target: OR10AC1 (Homo sapiens) (UniProt Q8NH08)
Summary of the method: as §1

| SMILES | odorant receptor agonist call [1] | odorant receptor agonist call [2] | odorant receptor agonist call [3] | odorant receptor agonist call [4] | odorant receptor agonist call [5] | odorant receptor agonist call [6] | odorant receptor agonist call [7] | odorant receptor agonist call [8] | odorant receptor agonist call [9] | odorant receptor agonist call [10] | odorant receptor agonist call [11] | odorant receptor agonist call [12] | odorant receptor agonist call [13] | odorant receptor agonist call [14] | odorant receptor agonist call [15] | odorant receptor agonist call [16] | odorant receptor agonist call [17] | odorant receptor agonist call [18] | odorant receptor agonist call [19] | odorant receptor agonist call [20] |
| --- | --- | --- | --- | --- | --- | --- | --- | --- | --- | --- | --- | --- | --- | --- | --- | --- | --- | --- | --- | --- |
| O=CC=Cc1ccccc1 | active |  |  |  |  |  |  |  |  |  |  |  |  |  |  |  |  |  |  |  |
| C=CCOC(=O)Cc1ccccc1 | inactive | inactive | inactive | inactive | inactive | inactive | inactive | inactive | inactive | inactive | inactive | inactive | inactive | inactive | inactive | inactive | inactive | inactive | inactive |  |
| Cc1c([N+](=O)[O-])c(C)c([N+](=O)[O-])c(C(C)(C)C)c1[N+](=O)[O-] | inactive | inactive |  | inactive | inactive | inactive | inactive | inactive | inactive | inactive |  | inactive | inactive | inactive | inactive | inactive | inactive | inactive | inactive | inactive |
